Biological target: T1, 1,25-dihydroxyvitamin D(3) 24-hydroxylase, mitochondrial (Rattus norvegicus, UniProt Q09128)
T1 sequence (Q09128 whole entry): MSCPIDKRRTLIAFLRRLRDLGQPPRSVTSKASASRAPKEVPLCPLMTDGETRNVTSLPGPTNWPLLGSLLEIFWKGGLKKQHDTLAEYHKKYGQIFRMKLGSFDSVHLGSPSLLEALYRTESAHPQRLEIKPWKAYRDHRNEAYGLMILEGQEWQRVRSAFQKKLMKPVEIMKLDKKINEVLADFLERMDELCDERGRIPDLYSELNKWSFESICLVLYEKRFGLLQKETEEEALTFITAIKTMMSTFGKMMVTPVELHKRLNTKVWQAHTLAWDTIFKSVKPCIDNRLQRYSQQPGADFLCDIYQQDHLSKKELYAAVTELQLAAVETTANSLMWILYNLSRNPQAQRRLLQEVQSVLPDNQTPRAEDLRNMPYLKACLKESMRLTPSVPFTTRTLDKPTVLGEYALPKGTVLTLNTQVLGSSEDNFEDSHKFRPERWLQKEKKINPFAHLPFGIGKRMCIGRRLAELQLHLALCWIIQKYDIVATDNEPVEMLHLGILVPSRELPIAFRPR
Test: Inhibitory activity against 25-hydroxyvitamin D3 24-hydroxylase of rat kidney mitochondria
In short: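 Substrate was [26,27-methyl-3H]-25-hydroxyvitamin D3, taken from a stock of labelled plus unlabelled 25 µM 25(OH)D3 holding 5 µCi/mL. It was incubated with NADPH and inhibitor at varying concentrations (in acetonitrile) in phosphate buffer pH 7.4, shaking at 37 °C for 30 min. Metabolites were extracted with ethyl acetate and analysed by HPLC with online radioactivity detection, quantified by peak area. Results are % inhibition relative to an acetonitrile control.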

Row | SMILES | IC50 [µM]
1 | O=C1/C(=C/c2ccc(-c3ccccc3)cc2)CCc2cc(O)ccc21 | > 100
2 | O=C1/C(=C/c2ccccc2-c2ccccc2)CCc2cc(O)ccc21 | > 100
3 | COc1ccc2c(c1)CCC(Cc1ccc(O)cc1)C2 (stereo not drawn) | 2.6
4 | CN(C)c1ccc(CC2CCc3cc(O)ccc3C2=O)cc1 (stereo not drawn) | 18
5 | COc1ccc2c(c1)CC/C(=C\c1cccc(N(C)C)c1)C2=O | > 100
6 | CN(C)c1ccc(/C=C2\CCc3cc(O)ccc3C2=O)cc1 | > 100
7 | COc1ccc2c(c1)CCC(Cc1ccc(O)cc1)C2=O (stereo not drawn) | 3.5
8 | COc1ccc2c(c1)CCC(Cc1cc(C(F)(F)F)ccc1C(F)(F)F)C2=O (stereo not drawn) | 4.5
9 | COc1ccc2c(c1)CC/C(=C\c1ccccc1C)C2=O | > 20
10 | COc1ccc2c(c1)CC/C(=C\c1ccccc1Br)C2=O | 100
11 | O=C1c2ccc(O)cc2CCC1Cc1ccc(O)cc1 (stereo not drawn) | 8.9
12 | COc1ccc2c(c1)CCC(Cc1ccccc1C)C2=O (stereo not drawn) | 0.9
13 | CC(=O)N1CCN(c2ccc(OC[C@H]3CO[C@](Cn4ccnc4)(c4ccc(Cl)cc4Cl)O3)cc2)CC1 [KETOCONAZOLE] | 20
14 | COc1ccc2c(c1)CC/C(=C\c1ccc(O)cc1)C2=O | > 20
15 | O=C1/C(=C/c2ccc(O)cc2)CCc2cc(O)ccc21 | > 20
16 | O=C1c2ccc(O)cc2CCC1Cc1ccc(-c2ccccc2)cc1 (stereo not drawn) | > 20
17 | COc1ccc2c(c1)CC/C(=C\c1cc(C(F)(F)F)ccc1C(F)(F)F)C2=O | > 100
18 | O=C1c2ccc(O)cc2CCC1Cc1ccccc1-c1ccccc1 (stereo not drawn) | 2.1

Reference: ChEMBL document CHEMBL1138633, “Synthesis and CYP24 inhibitory activity of 2-substituted-3,4-dihydro-2H-naphthalen-1-one (tetralone) derivatives” (Bioorg Med Chem Lett, 2004)
